33 compounds from ChEMBL document CHEMBL1157803 (J Med Chem, 2010) can be followed below.

The test system of experiment [1] is Trypanosoma cruzi. In words: Antitrypanosomal activity against Trypanosoma cruzi Tulahuen amastigotes infected in […] 3T3 cells after 7 days by alamar blue assay. The class given is functional, organism-based. The following applies: NIH3T3, 168 h. The method in brief: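 T. cruzi amastigotes grown inside mammalian host 3T3 cells were exposed to compounds to measure parasite killing.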
(In general: Resazurin is reduced to fluorescent resorufin, in cell work by metabolically active cells.)

The nature of experiment [2]: Inhibition of rat recombinant PFT expressed in insect Sf9 cells by scintillation proximity assay. (In general: In a scintillation proximity assay essentially only radioactivity close to the scintillant gives light.)
Experiment [3] concerns Trypanosoma cruzi. As to the kind of experiment: Ratio of EC50 for tipifarnib to drug for antitrypanosomal activity against Trypanosoma cruzi Tulahuen amastigotes infected in […] 3T3 cells after 7 days by alamar blue assay. The format is functional, NIH3T3.
Experiment [4] concerns the target Cytochrome P450 3A4 (Homo sapiens, UniProt P08684). As to the kind of experiment: Inhibition of human recombinant CYP3A4. The class given is ADME.
Experiment [5] addresses Sterol 14-alpha demethylase (Trypanosoma cruzi (strain CL Brener)) (UniProt Q7Z1V1). In words: Binding affinity to Trypanosoma cruzi recombinant lanosterol 14-alpha-demethylase by optical spectroscopy. The method, boiled down: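 Recombinant T. cruzi lanosterol 14α-demethylase at 1.4 μM was titrated with 0.2–2 μM compound. Binding was followed by difference optical spectroscopy of the visible heme Soret band.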

Active and inactive are the calls of the source. The rule behind the calls is not given here.

Sequence of Cytochrome P450 3A4 (P08684 whole entry): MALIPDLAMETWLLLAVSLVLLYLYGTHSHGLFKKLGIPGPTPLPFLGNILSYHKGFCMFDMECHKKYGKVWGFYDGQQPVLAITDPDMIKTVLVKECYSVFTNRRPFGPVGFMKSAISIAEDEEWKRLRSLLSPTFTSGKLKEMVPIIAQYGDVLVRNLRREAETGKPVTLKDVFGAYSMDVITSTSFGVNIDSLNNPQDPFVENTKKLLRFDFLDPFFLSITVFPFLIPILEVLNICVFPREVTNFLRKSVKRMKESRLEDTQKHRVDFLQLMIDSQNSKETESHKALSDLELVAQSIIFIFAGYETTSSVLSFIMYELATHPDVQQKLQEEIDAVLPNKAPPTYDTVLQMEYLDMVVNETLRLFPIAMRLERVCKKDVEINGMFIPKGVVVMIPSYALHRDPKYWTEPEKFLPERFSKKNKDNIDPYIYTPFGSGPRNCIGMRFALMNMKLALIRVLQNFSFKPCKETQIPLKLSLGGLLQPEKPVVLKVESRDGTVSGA
Sequence of Sterol 14-alpha demethylase (Trypanosoma cruzi (strain CL Brener)) (Q7Z1V1 whole entry, looked up): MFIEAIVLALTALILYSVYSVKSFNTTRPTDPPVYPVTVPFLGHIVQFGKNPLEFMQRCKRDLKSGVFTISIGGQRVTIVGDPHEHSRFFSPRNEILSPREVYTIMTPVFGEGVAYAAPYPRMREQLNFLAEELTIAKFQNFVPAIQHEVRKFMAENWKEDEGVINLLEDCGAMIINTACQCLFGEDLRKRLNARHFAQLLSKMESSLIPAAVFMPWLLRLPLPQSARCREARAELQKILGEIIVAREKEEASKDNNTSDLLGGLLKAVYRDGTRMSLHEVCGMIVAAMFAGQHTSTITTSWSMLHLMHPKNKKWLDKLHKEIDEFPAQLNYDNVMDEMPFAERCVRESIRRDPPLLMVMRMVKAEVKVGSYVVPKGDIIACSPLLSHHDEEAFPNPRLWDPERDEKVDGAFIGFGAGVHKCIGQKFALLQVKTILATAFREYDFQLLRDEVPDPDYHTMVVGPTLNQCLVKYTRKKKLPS

One may read the EC50 as the concentration at which the effect is half-maximal. A higher EC50 goes with lower potency in that assay. Take `COC(c1ccc(Cl)cc1)(c1ccc2c(c1)c(-c1cccc(-c3ccccc3)c1)cc(=O)n2C)c1cncn1C` (centres undefined): in experiment [1], the concentration giving a half-maximal response (EC50) came to 320 nM. On to `COC(c1ccc(C(C)C)cc1)(c1ccc2c(c1)c(-c1cccc(Cl)c1)cc(=O)n2C)c1cncn1C` (centres undefined), for which the EC50 in experiment [1] stood at 33 nM.

As a reminder, the IC50 is the concentration at which inhibition is half-maximal. Regarding `COC(c1ccc(Cl)cc1)(c1ccc2c(c1)c(-c1cccc(F)c1)cc(=O)n2C)c1cncn1C` (centres undefined), the IC50 in experiment [2] is 343 nM. In experiment [1], this compound returned an EC50 of 1.1 nM.

For the compound `CCOC(c1ccc(Cl)cc1)(c1ccc2c(c1)c(-c1cccc(Cl)c1C)cc(=O)n2C)c1cncn1C` (centres undefined), the IC50 in experiment [2] is > 10000 nM. For the same compound, a half-maximal effect in experiment [1] (EC50) was put at 27 nM. In the same order, the values of `COC(c1ccc(Cl)cc1)(c1ccc2c(c1)c(-c1c(Cl)cccc1Cl)cc(=O)n2C)c1cncn1C` (centres undefined) are > 10000 nM and 3.21 nM. For the compound `COC(c1ccc(Cl)cc1)(c1ccc2c(c1)c(-c1cc(C)cc(C)c1)cc(=O)n2C)c1cncn1C` (centres undefined), in experiment [2], the IC50 is 470 nM. For the same compound, in experiment [1], the response was half-maximal at 1.4 nM (EC50). On to `COC(c1ccc(Cl)cc1)(c1ccc2c(c1)c(-c1cccc(Cl)c1C)cc(=O)n2C)c1cncn1C` (centres undefined), for which the IC50 in experiment [2] was > 5000 nM. In experiment [1], this compound had an EC50 of 0.6 nM. Also, in experiment [3], the “Ratio EC50” value worked out at 10. With `Cc1c(Cl)cccc1-c1cc(=O)n(C)c2ccc(C(O)(c3ccc(Cl)cc3)c3cncn3C)cc12` (centres undefined), the IC50 in experiment [2] came to 796 nM. The compound further yielded an EC50 in experiment [1] of 112 nM. In the same order, the values of `COC(c1ccc2ccccc2c1)(c1ccc2c(c1)c(-c1cccc(Cl)c1)cc(=O)n2C)c1cncn1C` (centres undefined) are 2300 nM and 2.2 nM. The like results for `CCn1cncc1C(N)(c1ccc(Cl)cc1)c1ccc2c(c1)c(-c1cccc(Cl)c1)cc(=O)n2C` (centres undefined) were, in that order, 28 nM and 118 nM.

Consider `COC(c1ccc(C(F)(F)F)cc1)(c1ccc2c(c1)c(-c1cccc(Cl)c1)cc(=O)n2C)c1cncn1C` (centres undefined), for which the EC50 in experiment [1] turned out to be 5 nM. With `COC(c1ccc(Cl)cc1)(c1ccc2c(c1)c(-c1ccccc1C)cc(=O)n2C)c1cncn1C` (centres undefined), in experiment [2], the IC50 worked out at 3260 nM. In addition, in experiment [1], the EC50 was determined as 0.7 nM. In the same order, the values of `CCn1cncc1C(OC)(c1ccc(Cl)cc1)c1ccc2c(c1)c(-c1cccc(Cl)c1)cc(=O)n2C` (centres undefined) are 970 nM and 3 nM.

`COC(c1ccc(Cl)cc1)(c1ccc2c(c1)c(-c1cccc(Cc3ccccc3)c1)cc(=O)n2C)c1cncn1C` (centres undefined) came in with an EC50 in experiment [1] of 83 nM. `CNC(c1ccc(Cl)cc1)(c1ccc2c(c1)c(-c1cccc(Cl)c1C)cc(=O)n2C)c1cncn1C` (centres undefined): the IC50 in experiment [2] is 957 nM. The compound further displayed an EC50 in experiment [1] of 5 nM.

`Cn1cncc1C(O)(c1ccc(Cl)cc1)c1ccc2c(c1)c(-c1cccc(Cl)c1)cc(=O)n2C` (centres undefined): the IC50 in experiment [2] worked out at 8 nM. This compound also returned an EC50 in experiment [1] of 17 nM.

Take `COC(c1ccc(Cl)cc1)(c1ccc2c(c1)c(-c1cccc(Cl)c1)cc(=O)n2C)c1cncn1C` (centres undefined): in experiment [2], the 50% inhibitory concentration (IC50) is 65 nM. Moreover, the EC50 in experiment [1] was determined as 3.1 nM. For `COC(c1ccc(Cl)cc1)(c1ccc2c(c1)c(-c1ccccc1)cc(=O)n2C)c1cncn1C` (centres undefined), the IC50 is 330 nM in experiment [2] and 2350 nM in experiment [4]. In experiment [1], this compound yielded an EC50 of 0.8 nM. Consider `COC(c1ccc(Cl)cc1)(c1ccc2c(c1)c(-c1ccccc1F)cc(=O)n2C)c1cncn1C` (centres undefined), for which the IC50 in experiment [2] was determined as 1870 nM. In experiment [1], the midpoint of the response, the EC50, lay at 0.8 nM. As to `CCn1cncc1C(NC)(c1ccc(Cl)cc1)c1ccc2c(c1)c(-c1cccc(Cl)c1)cc(=O)n2C` (centres undefined), the IC50 in experiment [2] came out at 66 nM. The compound also had an EC50 in experiment [1] of 100 nM. Regarding `COC(c1ccc(Cl)cc1)(c1ccc2c(c1)c(-c1c(F)cccc1F)cc(=O)n2C)c1cncn1C` (centres undefined), the results for the IC50 in experiment [2] and in experiment [4] were > 10000 nM and 275 nM, respectively. It took 0.31 nM to reach a half-maximal effect in experiment [1] (EC50). Besides, the outcome in experiment [5] was Active. Consider `COC(c1ccc(Cl)cc1)(c1ccc2c(c1)c(-c1cccc(C(F)(F)F)c1)cc(=O)n2C)c1cncn1C` (centres undefined), for which the IC50 in experiment [2] was 1320 nM. Further, a half-maximal response in experiment [1] (EC50) required 12 nM.

Consider `COC(c1ccc(Cl)cc1)(c1ccc2c(c1)c(-c1c(C)cccc1C)cc(=O)n2C)c1cncn1C` (centres undefined), for which the IC50 in experiment [2] is > 10000 nM. The EC50 in experiment [1] was found to be 1.8 nM. Consider `CCCOC(c1ccc(Cl)cc1)(c1ccc2c(c1)c(-c1cccc(Cl)c1C)cc(=O)n2C)c1cncn1C` (centres undefined), for which the IC50 in experiment [2] was > 5000 nM. The compound also yielded an EC50 in experiment [1] of 69 nM. On to `COC(c1ccc(Cl)cc1)(c1ccc2c(c1)c(-c1ccc(Cl)cc1)cc(=O)n2C)c1cncn1C` (centres undefined), for which the IC50 in experiment [2] stood at 6040 nM; in experiment [4] it was 923 nM. This compound yielded an EC50 in experiment [1] of 0.82 nM.

Consider `Cn1cncc1[C@@](N)(c1ccc(Cl)cc1)c1ccc2c(c1)c(-c1cccc(Cl)c1)cc(=O)n2C` [TIPIFARNIB], for which, in experiment [2], the IC50 was 0.7 nM.

Turning to `COC(c1ccc(Cl)cc1)(c1ccc2c(c1)c(-c1ccccc1C(F)(F)F)cc(=O)n2C)c1cncn1C` (centres undefined), the IC50 in experiment [2] was > 5000 nM. Further, the EC50 in experiment [1] stood at 0.8 nM.

Turning to `COC(c1ccc(Cl)cc1)(c1ccc2c(c1)c(-c1ccc(C)cc1)cc(=O)n2C)c1cncn1C` (centres undefined), the IC50 in experiment [2] stood at 410 nM. Further, the EC50 in experiment [1] is 2 nM.

`COC(c1ccc(C)cc1)(c1ccc2c(c1)c(-c1cccc(Cl)c1)cc(=O)n2C)c1cncn1C` (centres undefined) displayed an EC50 in experiment [1] of 3 nM. `CCn1cncc1C(O)(c1ccc(Cl)cc1)c1ccc2c(c1)c(-c1cccc(Cl)c1)cc(=O)n2C` (centres undefined): the IC50 in experiment [2] is 30 nM. This compound registered an EC50 in experiment [1] of 228 nM. On to `CCc1ccc(C(OC)(c2ccc3c(c2)c(-c2cccc(Cl)c2)cc(=O)n3C)c2cncn2C)cc1` (centres undefined), for which the EC50 in experiment [1] was 10 nM. Take `COC(c1ccc(Cl)cc1)(c1ccc2c(c1)c(-c1cccc(C)c1)cc(=O)n2C)c1cncn1C` (centres undefined): the IC50 in experiment [2] came out at 85 nM. Further, the midpoint of the response in experiment [1], the EC50, lay at 1.2 nM. The like results for `COC(c1ccc(Cl)cc1)(c1ccc2c(c1)c(-c1ccc(F)cc1)cc(=O)n2C)c1cncn1C` (centres undefined) were, in that order, 991 nM and 0.5 nM.
